Measured values from ChEMBL document CHEMBL1938283, “Novel diamino imidazole and pyrrole-containing polyamides: Synthesis and DNA binding studies of mono- and diamino-phenyl-ImPy*Im polyamides designed to target 5'-ACGCGT-3'” (Bioorg Med Chem, 2012).
Activity calls are given as the source filed them. The rule behind the calls is not given here.

Experiments:
[1] = test system: Nucleic Acid; experiment: Binding affinity to 5'-ACGCGT-3' DNA at 30:80 of DNA/compound ratio by isothermal titration calorimetry; type: nucleic-acid assay
Outline: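 ITC by the model-free method at 25 °C in 0.01 M cacodylic acid. Polyamide at 80 µM was injected into 30 µM DNA in 30 × 10 µL injections, every 300 s after a 300 s delay, up to a mole ratio of about 0.6:1. Integrated heats were corrected for nonspecific heats including dilution, and normalized ΔH was fitted linearly against mole ratio.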

[2] = test system: Nucleic Acid; experiment: Binding affinity to 5'-AAATTT-3' DNA at 9:500 of DNA/compound ratio by CD spectral analysis; type: nucleic-acid assay
[3] = test system: Nucleic Acid; experiment: Binding affinity to 5'-AAGCTA-3' DNA assessed as macroscopic binding constant K2 by surface plasmon resonance-biosensor method; type: nucleic-acid assay
Outline: (§1)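 SPR biosensor at 25 °C. 5'-biotinylated DNA hairpins, about 400 RU, were captured on streptavidin chips, with one blank flow cell as reference. Running buffer was 0.01 M cacodylic acid pH 6.25, 0.1 M NaCl, 1 mM EDTA, 0.005% P20. Known polyamide concentrations were injected and fitted to one- or two-site models to give K1 and K2.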

[4] = test system: Nucleic Acid; experiment: Binding affinity to 5'-ACGCGT-3' DNA by surface plasmon resonance-biosensor method; type: nucleic-acid assay; outline: as §1
[5] = test system: Nucleic Acid; experiment: Binding affinity to 5'-ACGCGT-3' DNA assessed as change in melting temperature at 1:3 of DNA/compound ratio by spectrophotometry; type: nucleic-acid assay
Outline: (§2)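 UV thermal melt (Cary spectrophotometer) of each duplex, 1 µM DNA with 3 µM polyamide, in 10 mM phosphate buffer with 12.5 mM NaCl, 1 mM EDTA, pH 6.2. ΔTM is the melting temperature of the DNA–polyamide complex minus that of duplex DNA alone.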

[6] = test system: Nucleic Acid; experiment: Binding affinity to 5'-AAATTT-3' DNA assessed as change in melting temperature at 1:3 of DNA/compound ratio by spectrophotometry; type: nucleic-acid assay; outline: as §2
[7] = test system: Nucleic Acid; experiment: Binding affinity to 5'-AAGCTA-3' DNA by surface plasmon resonance-biosensor method; type: nucleic-acid assay; outline: as §1
[8] = test system: Nucleic Acid; experiment: Binding affinity to 5'-ACACTT-3' DNA assessed as change in melting temperature at 1:3 of DNA/compound ratio by spectrophotometry; type: nucleic-acid assay; outline: as §2
[9] = test system: Nucleic Acid; experiment: Binding affinity to DNA minor-groove 5'-ACGCGT-3' sequence at 9:500 of DNA/compound ratio by CD spectral analysis; type: nucleic-acid assay
[10] = test system: Nucleic Acid; experiment: Binding affinity to 5'-ACGCGT-3' DNA assessed as macroscopic binding constant K1 by surface plasmon resonance-biosensor method; type: nucleic-acid assay; outline: as §1
[11] = test system: Nucleic Acid; experiment: Binding affinity to 5'-ACGCGT-3' DNA assessed as macroscopic binding constant K2 by surface plasmon resonance-biosensor method; type: nucleic-acid assay; outline: as §1
[12] = test system: Nucleic Acid; experiment: Binding affinity to 5'-ACGCGT-3' DNA at 9:500 of DNA/compound ratio by CD spectral analysis; type: nucleic-acid assay
[13] = test system: Nucleic Acid; experiment: Binding affinity to 5'-ACACTT-3' DNA at 9:500 of DNA/compound ratio by CD spectral analysis; type: nucleic-acid assay
[14] = test system: Nucleic Acid; experiment: Binding affinity to 5'-ACGCGT-3' sequence in 125 bp 5'-[32P]-radiolabeled DNA at 0.5 uM after 30 mins by DNase1 footprinting analysis; type: nucleic-acid assay
Outline: (§3)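 A 125 bp radiolabeled PCR fragment was incubated 30 min at room temperature with polyamide in 10 mM Tris, 10 mM NaCl, pH 7. DNase I (0.02 U, with Mg2+/Mn2+, pH 8.0) then cleaved for 3 min, stopped by freezing on dry ice. Products were resolved on a denaturing 10% polyacrylamide urea gel and read by autoradiography.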

[15] = test system: Nucleic Acid; experiment: Binding affinity to 5'-AAGCTA-3' DNA assessed as macroscopic binding constant K1 by surface plasmon resonance-biosensor method; type: nucleic-acid assay; outline: as §1
[16] = test system: Nucleic Acid; experiment: Binding affinity to 5'-AAATTT-3' DNA by surface plasmon resonance-biosensor method; type: nucleic-acid assay; outline: as §1
[17] = test system: Nucleic Acid; experiment: Binding affinity to DNA minor-groove 5'-ACCGGT-3' sequence; type: nucleic-acid assay
[18] = test system: Nucleic Acid; experiment: Binding affinity to DNA minor-groove 5'-ACGCGT-3' sequence; type: nucleic-acid assay
[19] = test system: Nucleic Acid; experiment: Binding affinity to 5'-AAATTT-3' DNA; type: nucleic-acid assay
[20] = test system: Nucleic Acid; experiment: Binding affinity to 5'-AAATTT-3' DNA assessed as macroscopic binding constant K1 by surface plasmon resonance-biosensor method; type: nucleic-acid assay; outline: as §1
[21] = test system: Nucleic Acid; experiment: Binding affinity to 5'-ACGCGT-3' sequence in 125 bp 5'-[32P]-radiolabeled DNA at 0.05 uM after 30 mins by DNase1 footprinting analysis; type: nucleic-acid assay; outline: as §3
[22] = Solubility of the compound in water; type: physicochemical; settings: buffer
[23] = test system: Nucleic Acid; experiment: Binding affinity to 5'-ACACGT-3' sequence in 125 bp 5'-[32P]-radiolabeled DNA at 100 uM after 30 mins by DNase1 footprinting analysis; type: nucleic-acid assay; outline: as §3
[24] = test system: Nucleic Acid; experiment: Binding affinity to 5'-ACCGGT-3' sequence in 125 bp 5'-[32P]-radiolabeled DNA at 100 uM after 30 mins by DNase1 footprinting analysis; type: nucleic-acid assay; outline: as §3
[25] = test system: Nucleic Acid; experiment: Binding affinity to 5'-AGCGCT-3' sequence in 125 bp 5'-[32P]-radiolabeled DNA at 100 uM after 30 mins by DNase1 footprinting analysis; type: nucleic-acid assay; outline: as §3
[26] = test system: Nucleic Acid; experiment: Binding affinity to 5'-ACGCGT-3' sequence in 125 bp 5'-[32P]-radiolabeled DNA at 20 uM after 30 mins by DNase1 footprinting analysis; type: nucleic-acid assay; outline: as §3

SMILES	Activity [1]	K [3]	Kb [4]	ΔTm [5] [°C]	ΔTm [6] [°C]	Kb [7]	ΔTm [8] [°C]	Activity [9]	K [10]	K [11] [×10⁸ /M]	Activity [12]	Activity [14]	K [15] [×10⁵ /M]	Activity [16]	also measured
CN(C)CCNC(=O)c1nc(NC(=O)c2cc(NC(=O)c3nc(NC(=O)c4ccccc4)cn3C)cn2CCCN)cn1C	Active	1.2 ×10⁷ /M	1.5 ×10⁷ /M	> 25	7.6	2.1 ×10⁶ /M	0	Active	8.7 ×10⁵ /M	2.7	Active	Active	2.9	inactive	Activity [2]: Active; Activity [13]: Active
CN(C)CCNC(=O)c1nc(NC(=O)c2cc(NC(=O)c3nc(NC=O)cn3C)cn2C)cn1C				9	1				1.9 ×10⁸ /M			Active			K [17]: 2.2 ×10⁵ /M; K [18]: 1.9 ×10⁸ /M; K [19]: 5.3 ×10⁴ /M; K [20]: 5.3 ×10⁴ /M; Activity [21]: Active
CN(C)CCNC(=O)c1nc(NC(=O)c2cc(NC(=O)c3nc(NC=O)cn3C)cn2CCCN)cn1C.Cl															solubility [22]: soluble
CN(C)CCNC(=O)c1nc(NC(=O)c2cc(NC(=O)c3nc(NC(=O)c4ccccc4)cn3C)cn2C)cn1C	Active	2.8 ×10⁵ /M	4.8 ×10⁶ /M	9	0	2.5 ×10⁵ /M	0	Active	6.1 ×10⁴ /M	3.7	Active		2.3	inactive	Activity [23]: inactive; Activity [24]: inactive; Activity [25]: inactive; Activity [26]: Active
